pIC50: −log10 of the molar value. Activity calls are given as the source filed them. The rule behind the calls is not given here.
How the values were obtained:
[1] = system: U-87MG ATCC; experiment: Cytotoxicity against human U87 cells assessed as reduction in cell viability at 5 to 40 uM after 72 hrs by MTT assay; format: functional, cell-based
Outline: (§1)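 Cells in RPMI 1640, DMEM or DMEM/F12 with 10% FBS, 37 °C, 5% CO2. Plated at 5 × 10^3 cells/well and attached overnight. Exposed 72 h to 5, 10, 20 or 40 μM from DMSO stocks diluted in medium. MTT (5 mg/mL stock in PBS) added for 4 h at 37 °C, formazan dissolved in DMSO, A490 read. Untreated cells taken as 100%.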

[2] = system: BXPC-3; experiment: Cytotoxicity against human BxPC3 cells assessed as reduction in cell viability at 5 to 40 uM after 72 hrs by MTT assay; format: functional, cell-based; outline: as §1
[3] = system: NCI-H2126; experiment: Cytotoxicity against human NCI-H2126 cells assessed as reduction in cell viability at 5 to 40 uM after 72 hrs by MTT assay; format: functional, cell-based; outline: as §1
[4] = system: PANC-1; experiment: Cytotoxicity against human PANC1 cells assessed as reduction in cell viability at 5 to 40 uM after 72 hrs by MTT assay; format: functional, cell-based; outline: as §1
[5] = system: A549; experiment: Cytotoxicity against human A549 cells assessed as reduction in cell viability at 5 to 40 uM after 72 hrs by MTT assay; format: functional, cell-based; outline: as §1
[6] = system: MCF7; experiment: Cytotoxicity against human MCF7 cells assessed as reduction in cell viability at 5 to 40 uM after 72 hrs by MTT assay; format: functional, cell-based; outline: as §1
[7] = system: MDA-MB-231; experiment: Cytotoxicity against human MDA-MB-231 cells assessed as reduction in cell viability at 5 to 40 uM after 72 hrs by MTT assay; format: functional, cell-based; outline: as §1
[8] = system: SMMC-7721; experiment: Cytotoxicity against human SMMC7721 cells assessed as reduction in cell viability at 5 to 40 uM after 72 hrs by MTT assay; format: functional, cell-based; outline: as §1
[9] = system: HepG2; experiment: Cytotoxicity against human HepG2 cells assessed as reduction in cell viability at 5 to 40 uM after 72 hrs by MTT assay; format: functional, cell-based; outline: as §1
[10] = system: AGS; experiment: Cytotoxicity against human AGS cells assessed as reduction in cell viability at 5 to 40 uM after 72 hrs by MTT assay; format: functional, cell-based; outline: as §1
[11] = Cytotoxicity against human MIHA cells assessed as reduction in cell viability at 5 to 40 uM after 72 hrs by MTT assay; format: cell-based; outline: as §1
[12] = system: A-375; experiment: Cytotoxicity against human A375 cells assessed as reduction in cell viability at 5 to 40 uM after 72 hrs by MTT assay; format: functional, cell-based; outline: as §1
[13] = system: AGS; experiment: Cytotoxicity against human AGS cells assessed as reduction in cell viability after 72 hrs by MTT assay; format: functional, cell-based; outline: as §1
[14] = system: BXPC-3; experiment: Cytotoxicity against human BxPC3 cells assessed as reduction in cell viability after 72 hrs by MTT assay; format: functional, cell-based; conditions: BXPC-3, 72 h; outline: as §1
[15] = system: NCI-H2126; experiment: Cytotoxicity against human NCI-H2126 cells assessed as reduction in cell viability after 72 hrs by MTT assay; format: functional, cell-based; conditions: NCI-H2126, 72 h; outline: as §1
[16] = system: PANC-1; experiment: Cytotoxicity against human PANC1 cells assessed as reduction in cell viability after 72 hrs by MTT assay; format: functional, cell-based; conditions: PANC-1, 72 h; outline: as §1
[17] = system: SMMC-7721; experiment: Cytotoxicity against human SMMC7721 cells assessed as reduction in cell viability after 72 hrs by MTT assay; format: functional, cell-based; conditions: SMMC-7721, 72 h; outline: as §1
[18] = system: A549; experiment: Cytotoxicity against human A549 cells assessed as reduction in cell viability after 72 hrs by MTT assay; format: functional, cell-based; conditions: A549, 72 h
Outline: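 Human lung line cultured in RPMI 1640, DMEM or DMEM/F12 with 10% FBS at 37 °C, 5% CO2. 5 × 10^3 cells/well plated and left to attach overnight. Compound taken from DMSO stock, diluted in medium, tested at 5, 10, 20 and 40 μM for 72 h. MTT (5 mg/mL stock) added for 4 h at 37 °C. Formazan dissolved in DMSO, absorbance read at 490 nm. Untreated cells set as 100%.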

[19] = system: A-375; experiment: Cytotoxicity against human A375 cells assessed as reduction in cell viability after 72 hrs by MTT assay; format: functional, cell-based; conditions: A-375, 72 h; outline: as §1

Compound	Activity [1]	Activity [2]	Activity [3]	Activity [4]	Activity [5]	Activity [6]	Activity [7]	Activity [8]	Activity [9]	Activity [10]	Activity [11]	Activity [12]	pIC50 [13]	pIC50 [14]	pIC50 [15]	pIC50 [16]	pIC50 [17]	pIC50 [18]	pIC50 [19]
O=c1c(O)c(-c2ccc(O)cc2)oc2cc(O)cc(O)c12 [KAEMPFEROL]	Active	Active	Active	Active	Active	Active	Active	Active	Active	Active	Non-toxic	Active	–	–	–	–	–	–	–
C=C(C)[C@@H]1C[C@]23C[C@H](CC=C(C)C)C(C)(C)[C@](CC=C(C)C)(C(=O)C(C(=O)c4ccc(O)c(O)c4)=C2O[C@H]1C=C(C)C)C3=O [GARCINIALIPTONE B]	Active	Active	Active	Active	Active	Active	Active	Active	Active	Active	Non-toxic	Active	–	–	–	–	–	–	–
CC(=O)O[C@H]1C(=O)[C@@]2(C)[C@H]([C@H](OC(=O)c3ccccc3)[C@]3(O)C[C@H](OC(=O)[C@H](O)[C@@H](NC(=O)c4ccccc4)c4ccccc4)C(C)=C1C3(C)C)[C@]1(OC(C)=O)CO[C@@H]1C[C@@H]2O [PACLITAXEL]	–	–	–	–	–	–	–	–	–	–	–	–	5.80	7.05	5.60	6.59	6.82	6.14	8.04
C=C(C)CCC(C[C@@]12C[C@H](CC=C(C)C)C(C)(C)[C@@](CC=C(C)C)(C1=O)c1oc3cc(O)c(O)cc3c(=O)c1C2=O)C(=C)C (relative stereo)	Active	Active	Active	Active	Active	Active	Active	Active	Active	Active	Non-toxic	Active	–	–	–	–	–	–	–
COc1c(OC)c(O)c2c(=O)c3c(CC=C(C)C)c(CC=C(C)C)c(O)c(O)c3oc2c1CC=C(C)C [NUJIANGEXANTHONE B]	Active	Active	Active	Active	Active	Active	Active	Active	Active	Active	Non-toxic	Active	–	–	–	–	–	–	–
C=C(C)CCC(C[C@@]12C[C@@H](CC=C(C)C)C(C)(C)[C@@](CC=C(C)C)(C(=O)c3c1oc1cc(O)c(O)cc1c3=O)C2=O)C(=C)C (relative stereo)	Active	Active	Active	Active	Active	Active	Active	Active	Active	Active	Non-toxic	Active	–	–	–	–	–	–	–
CC1(C)C=Cc2c(cc(O)c3c(=O)c4ccc(O)c(O)c4oc23)O1 [ISOJACAREUBIN]	–	–	–	–	–	–	–	–	–	–	Non-toxic	–	–	–	–	–	–	–	–
C=C(C)CCC(C[C@]12C[C@@H]3[C@H](C=C(C)C)[C@](C(=O)c4ccc(O)c(O)c4)(C1=O)C(=O)[C@](CC=C(C)C)(C2=O)C3(C)C)C(=C)C (stereo partly specified)	Active	Active	Active	Active	Active	Active	Active	Active	Active	Active	Non-toxic	Active	–	–	–	–	–	–	–
COc1c(O)c(O)c2c(=O)c3c(CC=C(C)C)c(CC=C(C)C)c(O)c(O)c3oc2c1CC=C(C)C [NUJIANGEXANTHONE A]	Active	Active	Active	Active	Active	Active	Active	Active	Active	Active	Non-toxic	Active	–	–	–	–	–	–	–
C=C(C)[C@@H](CC=C(C)C)C[C@@]12C[C@H](CC=C(C)C)C(C)(C)[C@@](CC=C(C)C)(C(=O)C(C(=O)c3ccc(O)c(O)c3)=C1O)C2=O	Active	Active	Active	Active	Active	Active	Active	Active	Active	Active	Non-toxic	Active	–	–	–	–	–	–	–
C=C(C)CC[C@@H]1C[C@]23C[C@H](CC=C(C)C)C(C)(C)[C@](CC=C(C)C)(C(=O)C(C(=O)c4ccc(O)c(O)c4)=C2OC1(C)C)C3=O [CYCLOXANTHOCHYMOL]	Active	Active	Active	Active	Active	Active	Active	Active	Active	Active	Non-toxic	Active	–	–	–	–	–	–	–
C=C(C)CC[C@H]1C[C@@]23C[C@@H](CC=C(C)C)C(C)(C)[C@@](CC=C(C)C)(C(=O)C(C(=O)c4ccc(O)c(O)c4)=C2OC1(C)C)C3=O	Active	Active	Active	Active	Active	Active	Active	Active	Active	Active	Non-toxic	Active	–	–	–	–	–	–	–
CC(C)=CC[C@H]1C[C@@]23C[C@H](CC=C(C)C)C(C)(C)[C@@](CC=C(C)C)(C(=O)C(C(=O)c4ccc(O)c(O)c4)=C2OC1(C)C)C3=O	Active	Active	Active	Active	Active	Active	Active	Active	Active	Active	Non-toxic	Active	–	–	–	–	–	–	–
CC(C)=CC[C@H]1C[C@@]23C[C@@H](CC=C(C)C)C(C)(C)[C@@](CC=C(C)C)(C(=O)C(C(=O)c4ccc(O)c(O)c4)=C2OC1(C)C)C3=O [CAMBOGIN]	Active	Active	Active	Active	Active	Active	Active	Active	Active	Active	Non-toxic	Active	–	–	–	–	–	–	–
C=C(C)CCC(C[C@]12C[C@H](CC=C(C)C)C(C)(C)[C@@]3(C[C@@H](C(C)(C)O)OC3=C(C(=O)c3ccc(O)c(O)c3)C1=O)C2=O)C(=C)C (relative stereo)	Active	Active	Active	Active	Active	Active	Active	Active	Active	Active	Non-toxic	Active	–	–	–	–	–	–	–
COc1cc2c(=O)c3c(O)c(CC=C(C)C)c(O)c(CC=C(C)C)c3oc2c(O)c1O [XANTHONE V2A]	Active	Active	Active	Active	Active	Active	Active	Active	Active	Active	Non-toxic	Active	–	–	–	–	–	–	–

Source: ChEMBL document CHEMBL2086222, “Bioassay-guided isolation of prenylated xanthones and polycyclic acylphloroglucinols from the leaves of Garcinia nujiangensis” (J Nat Prod, 2012)
